In paper PMC8968902 (Haematologica, 2021):

What was measured:
[1] = reported half-lives; cited from earlier work
[2] = tested on: TNFa; conditions: BTKi-naïve patients; cited from earlier work
[3] = tested on: CCL3; conditions: BTKi-naïve patients; cited from earlier work
[4] = tested on: CCL4; conditions: BTKi-naïve patients; cited from earlier work
[5] = biological target: BTK WT (Homo sapiens, UniProt Q06187); test: In vitro cellular assay, BTK residence time, BTK WT; format: cell-based; conditions: read-out: BTK residence time
[6] = Phase Ib dose-escalation study: safety and tolerability in patients; format: in vivo, human
[7] = tested on: relapsed/refractory CLL or other B-cell malignancies; test: Phase Ib dose-escalation study: clinical activity; format: in vivo, human
[8] = Pharmacokinetics in patients; format: in vivo, human; conditions: 38 patients, 20.5-410 mg BID
In short: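 Phase Ib, patients with relapsed/refractory CLL or other B-cell malignancies; test compound given orally as capsules twice daily at seven escalating dose levels, 20.5 mg/dose up to 410 mg BID. Pharmacokinetic data from 38 patients across the ~12 hour dosing interval; trough concentrations taken on cycle 1 day 8.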

[9] = tested on: TNFa; test: Serum cytokine levels by ELISA in CLL patients; format: in vivo, human; conditions: after one cycle, 246, 328 and 410 mg dose levels
[10] = tested on: CCL4; test: Serum cytokine levels by ELISA in CLL patients; format: in vivo, human; conditions: after one cycle, 246, 328 and 410 mg dose levels
[11] = Protein binding; format: in vitro ADME
[12] = tested on: CCL3; test: Serum cytokine levels by ELISA in CLL patients; format: in vivo, human; conditions: after one cycle, 246, 328 and 410 mg dose levels

BTK WT, sequence (Q06187 whole entry): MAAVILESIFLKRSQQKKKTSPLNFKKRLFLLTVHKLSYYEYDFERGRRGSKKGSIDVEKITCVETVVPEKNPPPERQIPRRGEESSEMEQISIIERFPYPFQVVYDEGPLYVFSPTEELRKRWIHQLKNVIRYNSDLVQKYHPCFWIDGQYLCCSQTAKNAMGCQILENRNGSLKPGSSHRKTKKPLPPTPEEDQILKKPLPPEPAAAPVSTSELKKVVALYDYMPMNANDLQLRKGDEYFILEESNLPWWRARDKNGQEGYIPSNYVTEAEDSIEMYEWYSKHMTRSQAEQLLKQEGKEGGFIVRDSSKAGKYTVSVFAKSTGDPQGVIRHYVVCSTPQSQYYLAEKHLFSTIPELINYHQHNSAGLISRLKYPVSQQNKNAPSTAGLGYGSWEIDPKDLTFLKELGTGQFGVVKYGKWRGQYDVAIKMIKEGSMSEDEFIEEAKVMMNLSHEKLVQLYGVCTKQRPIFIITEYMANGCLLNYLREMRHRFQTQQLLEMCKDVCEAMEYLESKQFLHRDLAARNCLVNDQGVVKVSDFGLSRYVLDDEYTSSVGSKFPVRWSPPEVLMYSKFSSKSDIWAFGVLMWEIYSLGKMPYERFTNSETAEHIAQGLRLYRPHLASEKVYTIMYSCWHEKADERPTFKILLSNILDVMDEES

COc1ccc(F)cc1C(=O)NCc1ccc(-c2nn([C@@H](C)C(F)(F)F)c(N)c2C(N)=O)cc1 [Pirtobrutinib, pirtobrutinib]
Half-life [1]: approximately 20 hours

O=C(c1ccc(Oc2ccccc2)cc1Cl)c1c[nH]c2ncnc(N[C@@H]3CC[C@@H](CO)OC3)c12 [ARQ 531]
Half-life [1]: ~55 h

C=CC(=O)N1CCC[C@@H](n2nc(-c3ccc(Oc4ccccc4)cc3)c3c(N)ncnc32)C1 [Ibrutinib, ibrutinib]
Median decrease in TNFa [2]: ≥ 80% | Median decrease in CCL3 [3]: ≥ 80% | Median decrease in CCL4 [4]: ≥ 80%

NC(=O)[C@H]1CCN(c2ncnc(N)c2F)C[C@@H]1N1CCC[C@@H](Nc2cc(Cl)cc(C(F)(F)F)c2)C1=O [Vecabrutinib, vecabrutinib]
residence time [5]: 15 min | Grade ≥3 AE at the two highest dose levels ([6]; 328 and 410 mg BID): no grade ≥3 AE observed | AE considered treatment-related by the investigator: anemia ([6]; all patients): 10% | AE considered treatment-related by the investigator: fatigue ([6]; all patients): 10% | Grade ≥3 AE: anemia ([6]; all patients): 23% | Grade ≥3 AE: thrombocytopenia ([6]; all patients): 10% | Patients with one or more serious AE (SAE) ([6]; all patients): seven | Treatment-emergent AE: anemia ([6]; all patients): 31% | Treatment-emergent AE: dyspnea ([6]; all patients): 21% | Treatment-emergent AE: fatigue ([6]; all patients): 21% | Treatment-emergent AE: headache ([6]; all patients): 21% | Treatment-emergent AE: nausea ([6]; all patients): 21% | Maximum-tolerated dose ([6]; doses 20.5-410 mg BID): not reached | Cardiac events or clinically significant electrocardiogram findings ([6]; human, in vivo): no cardiac events or clinically significant electrocardiogram findings | Dose-dependent toxicity ([6]; human, in vivo): No obvious pattern of dose-dependent toxicity | SAE related to study treatment per the investigator ([6]; human, in vivo): No SAE were considered related to study treatment | SAE: hematuria ([6]; human, in vivo): 1 patient | SAE: intestinal perforation ([6]; human, in vivo): 1 patient | SAE: lymphocytosis ([6]; human, in vivo): 1 patient | Dose up to which well-tolerated ([6]; oral capsules, highest dose studied): 410 mg BID | Best response of stable disease (SD), patients ([7]; 11 CLL, 1 MCL, 1 marginal zone lymphoma): 13 patients | Patients with PR or SD who received vecabrutinib for ≥6 months ([7]; of 14 patients with PR or SD): Eight | Median time on study treatment ([7]; patients with PR or SD): 28.5 weeks | Dose proportionality of exposure and median steady-state Ctrough [8]: approximately dose-proportional | Mean reduction in serum TNFa [9]: 24-57% | Mean reduction in serum CCL4 [10]: 33-59% | Protein bound [11]: 98.7% | Mean reduction in serum CCL3 [12]: 34-62%
